Sampled rows, rich in hits. Any-hit rate of the full collection: about 2.7%.
MC4R antag cAMP: human MC4R antagonism in cAMP assay | P32245 | MC4R-expressing cells, MTII-stimulated cAMP, LANCE TR-FRET | inhibition, % at 6.5 µM | actives 0.48% (n = 360,000) | AID 540295;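 active means inhibition above its plate's cutoff, the mean of tested wells on that plate plus 3 SD, cut at about 29% in these data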;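 further: 0% = Melanotan II alone and 100% = Melanotan II plus saturating MCL0020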
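Material – human MC4R-expressing U2OS cells · Repeats – no replicates · Detection – TR-FRET with Eu-cAMP and labeled anti-cAMP, 671 nm · Times – compound 30 min, challenge 1 h, detection 1 h · Compound – single nominal compound dose of 6.5 µM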
NR2E3 ag-1: agonists of human NR2E3 nuclear receptor; Q9Y5X4; CHO-S Gal4-NCOR/VP16-NR2E3 two-hybrid, luciferase; inhibition of corepressor binding, % at 3.98 µM; actives 0.35% (n = 360,000);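 active means inhibition above the mean of all tested compounds plus 3 SD, cut at about 70% in these data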;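 further: 0% = DMSO with NR2E3 transfected cells and 100% = cells lacking NR2E3 construct; higher means lower luciferase signal from less NR2E3 corepressor binding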
NR2E3 ag-2: NR2E3 (human) agonism. actives 0.12% (n = 320,000). inhibition of corepressor binding, % at 4.78 µM. GST-NR2E3/biotin-RetCOR TR-FRET, 1536-well;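 active means percent inhibition above the cutoff of mean plus 3 SD of all tested compounds, set per screening campaign, cut at about 20% in these data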;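 further: 0% = DMSO wells and 100% = biotin wells as full block of FRET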
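System: GST-tagged NR2E3 plus biotinylated RetCOR corepressor; Buffer or medium: pH 7.5 Tris-based buffer; Probe or stimulus: RetCOR corepressor, biotinylated, 7 nM; Doses: compound at 4.8 µM, single dose; Schedule: 5 h incubation at 4 °C; Technique: time-resolved FRET; Evaluation: percent inhibition of TR-FRET ratio; Replication: one well per compound, singlicate testing.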
MC4R barr agon: activates human MC4R beta-arrestin recruitment; P32245; U2OS MC4R beta-arrestin complementation, luminescence; percent of melanotan II response, DMSO zero; activation, % at 8.9 µM; actives 0.98% (n = 360,000); AID 540308;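 active means activation above a per-plate cutoff, the mean activation of sample wells on that plate plus 3 SD, cut at about 8% in these data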
PG9 binder: binds the HIV-1 gp120 antibody PG9. TR-FRET gp120-PG9 antibody binding. actives 0.43% (n = 360,000). inhibition, % at 6.7 µM; in the data active means inhibition above about 8.5%
Rev-erbA mod: modulates human Rev-erb alpha binding to DNA | activity, % at 10 µM | actives 0.79% (n = 370,000) | Rev-erbα–FITC-DNA binding, fluorescence polarization, 90 min | P20393;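 active means activity above about 14%, limit read from the data; passing the limit was not always enough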;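 further: 0% = DMSO wells with 35 nM protein and 100% = DMSO wells with 750 nM protein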
Target sequence (P20393 whole entry, looked up): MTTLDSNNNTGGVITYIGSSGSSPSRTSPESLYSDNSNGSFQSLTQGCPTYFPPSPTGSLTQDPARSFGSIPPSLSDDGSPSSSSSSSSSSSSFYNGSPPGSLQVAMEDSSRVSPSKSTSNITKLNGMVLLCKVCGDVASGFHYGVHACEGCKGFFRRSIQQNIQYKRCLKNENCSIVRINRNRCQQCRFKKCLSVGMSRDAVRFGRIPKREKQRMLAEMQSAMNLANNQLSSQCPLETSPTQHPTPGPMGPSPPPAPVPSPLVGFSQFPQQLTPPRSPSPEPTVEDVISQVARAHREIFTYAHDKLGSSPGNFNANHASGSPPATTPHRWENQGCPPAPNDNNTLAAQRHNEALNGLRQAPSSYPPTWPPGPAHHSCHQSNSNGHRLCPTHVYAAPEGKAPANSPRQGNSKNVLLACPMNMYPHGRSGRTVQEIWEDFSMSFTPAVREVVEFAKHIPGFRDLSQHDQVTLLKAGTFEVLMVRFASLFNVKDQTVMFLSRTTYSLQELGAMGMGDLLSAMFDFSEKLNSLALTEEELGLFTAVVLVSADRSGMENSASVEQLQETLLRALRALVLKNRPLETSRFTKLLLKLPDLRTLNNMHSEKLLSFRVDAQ
NR1D1 mod conf: Rev-erb alpha (human) modulation, hit confirmation | activation, % at 25 µM | shares compounds with Rev-erbA mod | Rev-erb alpha FITC-DNA binding, fluorescence polarization, 90 min | AID 1259319 | actives 61% (n = 3,000);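 active means activation at or above a set limit, or at least 3 SD above the negative control mean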;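 further: 0% = 35 nM protein with DMSO and 100% = 750 nM protein high control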
RORg counter: RORgamma DNA-binding activity, dose-response counter-screen. purified RORgamma protein-FITC-DNA binding, fluorescence polarization. actives 8% (n = 910). shares compounds with Rev-erbA mod. IC50, µM;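 active means Compounds whose fitted half-maximal concentration for disrupting protein-DNA binding is below 10 micromolar; the record names Rev-erb in its text, so the target is in doubt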
An asterisk follows results filed as active; x = no result shown; + = active, no number.

SMILES | MC4R antag cAMP | NR2E3 ag-1 | NR2E3 ag-2 | MC4R barr agon | PG9 binder | Rev-erbA mod | NR1D1 mod conf | others
CC1(C)Cc2c(sc(NC(=O)c3ccc(S(=O)(=O)N4CCCCCC4)cc3)c2C(N)=O)C(C)(C)N1 | 0 | -14 | -3 | 0 | 1 | 6 | x
O=C(N/C(=N\O)c1ccccc1)Nc1ccc(Cl)cc1 | 1 | -18 | 0 | 0 | 1 | -2 | x
COc1ccc(/C=C2\SC(=O)N(CCC(=O)Nc3ccccc3)C2=O)cc1OC | 10 | -23 | 1 | -3 | -19 | 32* | 34* | RORg counter=>40
CC1(C)Cc2c(sc3c2c(N)nc(=S)n3Cc2ccccc2)CO1 | x | x | 0 | x | -3 | 111* | 36* | RORg counter=>40
CCOC(=O)c1sc(NC(=O)CSc2nc3c(cc2C#N)CCCCC3)c(C#N)c1C | 4 | -14 | 2 | -2 | 0 | 30* | 20*
Cc1ccc(-c2oc3ncnc(N)c3c2-c2ccc(C)cc2)cc1 | -7 | -12 | 0 | 4 | 6 | 20* | 8
CCOc1cc(S(=O)(=O)N2CCC(c3nc4ccccc4s3)CC2)c(OCC)cc1S(=O)(=O)N1CCCCC1 | 16 | -15 | 4 | -2 | 1 | 17 | x
O=C1c2cccc3c(N4CCCCC4)ccc(c23)C(=O)N1CCO | -30 | -61 | 5 | -1 | -4 | 47* | 33* | RORg counter=>40
NNC(=O)c1cccnc1Oc1ccccc1 | -4 | -10 | 2 | -1 | -2 | -4 | x
COc1ccccc1NC(=O)c1ccccc1SC | 8 | -37 | 4 | 0 | 0 | -2 | x
Cc1ccc(-c2nc3c(c(=O)c4ccccc4n3C)c(=O)n2-c2ccccc2)cc1 | 28 | 6 | 4 | -1 | 2 | 26* | 19*
COc1ccc(NC(=O)COc2nc3ccccc3nc2N2CCOCC2)c(OC)c1 | 2 | -7 | 2 | -2 | -4 | 24* | 10
O=C1CCCc2nc(N3CCN(c4ccccc4)CC3)ncc21 | 0 | -38 | -1 | 0 | 0 | 24* | 18*
Cc1sc(NC(=O)c2ccccc2)c(C(=O)NC(C)C)c1C | 3 | 5 | -1 | -1 | -1 | 24* | 3
COc1cccc(C(=O)Nc2ccccc2F)c1 | -3 | -35 | -3 | -2 | -4 | 0 | x
CCOC(=O)c1sc2nc(C)nc(NCc3ccccc3)c2c1C | 6 | -33 | 2 | 1 | 0 | 4 | x
Cc1ccc(CNC(=O)c2cc3c(=O)n(C)c4ccccc4c3n2C)cc1 | 5 | -28 | 3 | -2 | -4 | 63* | 43* | RORg counter=>40
CC(OC(=O)Cn1cc(C(F)(F)F)ccc1=O)C(=O)NC(C)c1ccc(Cl)cc1Cl (centres undefined) | 17 | -1 | 4 | -2 | 0 | 1 | x
CCOC(=O)Cn1c(=O)oc2cc(S(=O)(=O)NCCCc3ccccc3)ccc21 | 14 | -21 | -2 | 1 | 0 | 1 | x
Fc1cnc(N2CCc3ccccc32)nc1N1CCc2ccccc21 | -5 | -2 | -2 | -2 | 0 | 57* | 137* | RORg counter=>40
COC(=O)c1ccccc1-c1c2ccc(=N)cc-2oc2cc(N)ccc12 | -8 | -7 | -1 | -2 | -3 | + | + | RORg counter=>40
CCc1ccc(N=c2c([N+](=O)[O-])nn(-c3ccc4c(c3)OCCO4)n2O)cc1 | 7 | -76 | -3 | -3 | 0 | -6 | x
COc1cc(OC)cc(C(=O)OCc2cc3ccccc3[nH]c2=O)c1 | 17 | 8 | 0 | 2 | 3 | 57* | 50* | RORg counter=>40
Cc1n[nH]c(=S)n(NC(=O)CC(=O)Nn2c(=S)[nH]nc(C)c2=O)c1=O | 18 | 3 | 0 | -5 | -4 | 16* | 5
CCN1C(=O)C(=O)N(CC(=O)Nc2cccc(C(F)(F)F)c2)C1=O | 1 | -45 | x | -2 | -1 | 7 | x
SMILES | MC4R antag cAMP | NR2E3 ag-1 | NR2E3 ag-2 | MC4R barr agon | PG9 binder | Rev-erbA mod | NR1D1 mod conf | others
CCCN1CCC(NC(=O)C2CC=CCC2C(=O)O)CC1 (centres undefined) | 3 | -26 | 0 | 1 | -1 | -2 | x
COc1ccc(/C=N/NC(=O)Nc2cccc3nsnc23)c(OC)c1 | 3 | -13 | 2 | 0 | -1 | 68* | 24*
Cc1cc(C)c2nc(SCC(=O)Nc3ccccc3N3CCOCC3)c(C#N)cc2c1 | 0 | 20 | 2 | 0 | -1 | 65* | 32* | RORg counter=>40
CCOc1ccc(C(=O)OCC(=O)NCc2ccccc2)cc1OCC | 1 | 5 | 2 | 0 | -1 | -1 | x
NS(=O)(=O)c1ccc(CCn2c(=S)[nH]c3ccc(F)cc3c2=O)cc1 | 20 | -3 | 1 | 0 | 37* | 58* | 40* | RORg counter=>40
Cc1ccc2nc(Cl)c(C3CC(c4cccs4)=NN3C(=O)CCC(=O)O)cc2c1 (centres undefined) | 22 | -32 | 6 | -1 | -3 | -2 | x
Cc1ccc2cc(CN(c3ccccc3)S(=O)(=O)c3ccccc3)c(=O)[nH]c2c1 | -8 | -22 | 6 | -1 | 1 | 31* | 5
COc1ccc2oc(=O)c(-c3cn4ccc(C)cc4n3)cc2c1 | -4 | -43 | -4 | 3 | 2 | 76* | 14
NC(=O)c1ccccc1NC(=O)c1ccccc1Cl | -3 | -6 | 0 | -2 | 0 | 3 | x
CN(CCOc1ccc(Cl)cc1)C(=O)CNS(=O)(=O)c1ccc(N(C)C)c([N+](=O)[O-])c1 | 9 | -16 | x | -1 | 0 | -9 | x
Cc1cc(NC(=O)c2cccc(C(=O)Nc3cc(C)on3)n2)no1 | 5 | 1 | -2 | 1 | -3 | 22* | 17*
Cc1ccccc1NC(=O)/C(C#N)=C/c1ccc(-c2ccc(Cl)c(C(=O)O)c2)o1 | 6 | -59 | -3 | -2 | -5 | 8 | x
C[n+]1ccc(/C=C/c2c[nH]c3ccc(F)cc23)cc1 | -18 | -12 | x | -1 | -17 | 125* | 90* | RORg counter=>40
Cc1nc2ccc(NC(=O)[C@@H](NC(=O)c3c(F)cccc3F)C(C)C)cc2s1 | 1 | -10 | 1 | 0 | -1 | 2 | x
COc1ccc(NC(=O)Nc2nnc(C(C)(C)C)s2)cc1 | 12 | -63 | 0 | 2 | 2 | -1 | x

From PubChem BioAssay
